Calls of active or inactive are those of the source.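 Rule for the calls: active = phage lysis blocked by at least 50% at any tested concentration; inactive = the rest.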

Experimental findings from PubChem BioAssay AID504768 (Southern Research Specialized Biocontainment Screening …, 2011) are described below.

The test can be described thus: protection of E. coli UTI89 from K1F – UTI89 strain, C7 control, set 4, capsule biogenesis inhibitor project, confirmation (AID 504768). The following applies: OD600, at 300 µM (top of the series). In a few lines:
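Assay system: E. coli UTI89 (K1) and kpsM mutant bacterial cultures / Benchmarks: phage-resistant kpsM mutant culture as control / Schedule: 1.25 h at 37 °C pre-phage, 3 h post-infection read / Repeats: four replicate wells per compound concentration / Reagent: K1F phage infection / Detection: absorbance at 600 nm (OD600) / Compound: 1% DMSO final in wells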
`O=C(Nc1nc2c(F)cc(F)cc2s1)c1ccccc1`: the compound was called inactive.
Consider `O=C(Nc1nc2c(F)cc(F)cc2s1)c1ccncc1`, for which the result was inactive.
As for `O=C(Nc1nc2c(Cl)cc(Cl)cc2s1)c1ccccn1`, the call was inactive.
As for `Cc1cc(C)c2nc(NC(=O)c3ccccn3)sc2c1`, the compound was classed as inactive.
Take `O=C(Nc1nc2c(F)cc(F)cc2s1)c1cccnc1`: the compound was called inactive.
Consider `O=C(Nc1nc2c(F)cccc2s1)c1ccccn1`, for which the compound was called inactive.
The entry for `O=C(Nc1nc2ccccc2s1)c1ccncc1` is “inactive”; for `O=C(Nc1nc2ccccc2s1)c1cccnc1` it is “inactive”; for `O=C(Nc1nc2ccc(F)cc2s1)c1ccccn1` it is “inactive”.
